# Screening results (PubChem BioAssay)
# KCNQ1 block – inhibitors of human KCNQ1 channel, primary screen, cell-based, thallium flux, high-throughput; AID 2642, 2010; B-score at 10 µM; actives 1.3% (n = 310,000); CHO-K1 KCNQ1, FluxOR thallium flux fluorescence; stronger effect = higher value;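 active means compounds whose thallium flux B-score, printed positive for inhibition, exceeds three library SD while starting fluorescence stays within three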;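 further: channel opened by potassium depolarization with thallium stimulus after 20 min compound exposure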
# KCNK9 block – KCNK9 potassium channel inhibitors, primary screen, HEK293 cells, thallium flux | Potassium channel subfamily K member 9 (Homo sapiens), Q9NPC2 | FluxOR thallium flux fluorescence; stronger effect = lower value | B-score at 10 µM | actives 1.2% (n = 310,000) | AID 488922, 2010;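 active means ratio B-score over 3 SD below the library mean, with starting fluorescence within 5 SD of its mean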;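 further: negative B-score means less thallium flux so channel inhibition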
# Kir21 inh – inhibitors of mouse Kir2.1 inward-rectifier potassium channel. B-score at 10 µM. actives 0.85% (n = 310,000). HEK293-Kir2.1, FluxOR thallium flux fluorescence; stronger effect = lower value. Inward rectifier potassium channel 2 (Mus musculus), P35561;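 active means fluorescence ratio B-score at or below minus 3 SD of library scores, with starting-brightness B-score within 2 SD, cut at about -4.2 in these data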;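 further: channel flux triggered by added potassium and thallium sulfate stimulus; B-score of peak minus minimum fluorescence over baseline after thallium stimulus; more negative B-score means stronger Kir2.1 block with less thallium influx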
# Target sequence (P35561 whole entry, looked up): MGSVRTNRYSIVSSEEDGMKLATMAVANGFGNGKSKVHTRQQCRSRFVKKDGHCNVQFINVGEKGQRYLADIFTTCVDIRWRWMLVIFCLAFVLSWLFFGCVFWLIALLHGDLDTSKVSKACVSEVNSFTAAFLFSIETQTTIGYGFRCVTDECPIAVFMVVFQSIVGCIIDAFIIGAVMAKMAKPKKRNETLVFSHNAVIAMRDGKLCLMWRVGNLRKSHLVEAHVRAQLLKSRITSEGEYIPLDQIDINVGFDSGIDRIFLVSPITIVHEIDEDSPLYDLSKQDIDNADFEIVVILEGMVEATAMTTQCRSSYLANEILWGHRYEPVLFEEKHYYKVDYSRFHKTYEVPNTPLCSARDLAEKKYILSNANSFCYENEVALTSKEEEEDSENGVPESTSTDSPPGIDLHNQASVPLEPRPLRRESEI
# hERG rescue – hERG rescue from dofetilide block, primary screen, cell-based, CHO-hERG, FluxOR thallium flux, dofetilide IC70. Voltage-gated inwardly rectifying potassium channel KCNH2 (Homo sapiens), Q12809. dofetilide IC70 present. activation (rescue from dofetilide block), less the hit threshold, % at 10 µM. actives 0.51% (n = 310,000). AID 1511, 2009;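 active means activation above the mean of controls blocked by dofetilide plus 5 SD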;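 further: thallium influx through hERG after potassium depolarization seen as dye fluorescence rise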
# KCNK3 block – human KCNK3 channel inhibitors, primary screen, CHO cells, FluxOR thallium flux, B-score; Potassium channel subfamily K member 3 (Homo sapiens), O14649; FluxOR fluorescence; stronger effect = lower value; B-score at 10 µM; actives 0.84% (n = 340,000); AID 602410, 2012;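 active means B-score under library mean minus 4 SD, starting fluorescence ratio at most library mean plus 5 SD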;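 further: more negative B-score means stronger inhibition of thallium flux through KCNK3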
# KCNQ1 act – potentiators or activators of KCNQ1 channel, primary screen, cell-based, thallium flux, high-throughput. Potassium voltage-gated channel subfamily KQT member 1 (Homo sapiens), P51787. CHO-K1 KCNQ1, thallium flux FluxOR fluorescence; stronger effect = higher value. B-score at 10 µM. actives 0.35% (n = 310,000). AID 2648, 2010;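 active means fluorescence ratio B-score, a plate-corrected score, at least three library SD, with initial intensity B-score within 5 SD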
#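 assay system = CHO-K1 cells stably expressing KCNQ1 | medium = assay buffer, equal DMSO in all wells | timing = 37 °C overnight plating, 90-min dark dye load, 20-min compound pretreatment | measured by = kinetic FluxOR thallium fluorescence, 10-s 1-Hz baseline, 110-s post-stimulus read | measure = fluorescence change relative to baseline, converted to B score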
# The depositor's hits bear a star; i = inactive; . = no result given. Shown are actives, neighbours in structure and some others; about 3.7% of the full set was active somewhere.
SMILES,KCNQ1 block,KCNK9 block,Kir21 inh,hERG rescue,KCNK3 block,KCNQ1 act
CCOc1ccc(NC(=O)CN2CCN(CC(=O)Nc3ccc(C(N)=O)cc3)CC2)cc1,i,i,-0.99,2.8,i,i
CSc1nc2c(c(=O)[nH]1)C(c1ccc(Br)cc1)CC(=O)N2 (stereo unspecified),i,i,-0.12,11.1*,i,i
CS(=O)(=O)N1CCN(c2ccccc2NC(=O)Cc2ccccc2)CC1,i,i,0.05,-11.2,i,i
O=C(O)c1cccc(S(=O)(=O)Nc2cc(Cl)ccc2Cl)c1,i,i,0.46,-7.0,i,i
CCOC(=O)c1c(C)[nH]c(C)c1C(=O)COC(=O)c1c(OC)cccc1OC,i,i,0.54,-7.5,i,i
CC(Sc1nnc2ccccn12)C(=O)Nc1ccc(Cl)cn1 (stereo unspecified),i,i,0.01,-3.6,i,i
CN(C1=C(N2CCCCC2)C(=O)c2ccccc2C1=O)c1ccccc1,i,-14.9*,0.21,-10.2,i,i
O=[n+]1c2c(n([O-])c3cc(F)c(N4CCCC4)cc31)CCC2,i,i,-7.36,-28.3,i,i
CN(C)CCO[C@@H](c1ccc(Cl)cc1)c1ccccn1,i,i,-1.01,-5.5,i,i
CC[n+]1c(/C=C/Nc2ccccc2)oc2ccc(OC)cc21,i,i,-3.22,-14.4,i,i
COc1cc(/C=C(\C#N)C(=O)c2c(C)[nH]c3ccccc23)cc(OC)c1OC,i,i,0.88,-16.4,i,i
N#CC1=C(SCC(=O)NC23CC4CC(CC(C4)C2)C3)NC(=O)C(C#N)C12CCCCC2 (stereo unspecified),10*,i,0.47,-9.0,i,i
O=C(OCc1nnc(-c2ccccc2)o1)c1ccc(Cl)cc1,i,i,0,-10.4,i,i
CC1(C)c2ssc(=S)c2-c2ccccc2N1C(=O)CSC1=NCCS1,i,i,0,-8.4,i,i
CCOC(=O)C1=C(C)N=C2c3ccccc3C(=O)C2C1c1ccc(Cl)cc1 (stereo unspecified),i,-8.01*,-0.62,-2.4,-10.3*,i
CCCCCCCNC(=O)c1ccc(N2CCC3(CC2)OCCO3)c([N+](=O)[O-])c1,i,-6.83*,0.67,-0.5,i,i
O=[N+]([O-])c1ccc(S(=O)(=O)N2CCSC2c2ccco2)cc1 (stereo unspecified),i,i,-4.63*,-10.1,i,i
O=C(NC(Cc1ccccc1)C(=O)O)/C(=C/c1ccco1)NC(=O)c1cccc([N+](=O)[O-])c1 (stereo unspecified),i,i,0.55,52.5*,i,i
O=C(Nc1ccc2oc(-c3cccnc3)nc2c1)c1ccc(Br)o1,i,i,0.28,-6.0,i,i
C[C@H]1CC[C@H]2C(=O)N3[C@H](c4cccc(N5CCCC5=O)c4)[C@@H](C)CC[C@H]3C(=O)N2[C@@H]1c1cccc(N2CCCC2=O)c1,i,i,0.67,-7.8,.,i
CCN(Cc1ccccc1)CC(O)COC(c1ccc(OC)cc1)c1ccc(OC)cc1 (stereo unspecified),i,i,-8.82*,-11.0,i,i
CN1CCCc2cc3c(C(F)(F)F)cc(=O)oc3nc21,11*,i,-7.13,-23.1,i,i
COc1ccc(CC(=O)Nc2ccc(N3CCCC3)c(C)c2)cc1,i,i,-9.82*,-5.2,i,i
CCOC(=O)c1c(NC(=O)C(C)OC(=O)C2=COCCO2)sc2c1CCCC2 (stereo unspecified),.,.,.,.,i,.
O=C(O)CCc1ccc(-c2ccccc2)n1-c1cccc(C(=O)O)c1,i,i,-0.34,-2.8,i,i
Cc1ccc(C)c(NC(=O)C2CCCC2)c1,i,i,-0.42,-5.3,i,i
O=C(O)c1ccc2c(c1)C(=O)N(c1ccc(OCc3ccccc3)cc1)C2=O,i,i,2.69,-6.5,i,i
